Hits are enriched below; roughly 1.4% of the tested compounds scored in any of these assays.
FN deposition inh: fibronectin deposition inhibition | 0.086% of 350,000 active | inhibition, % at 12.6 µM | AH1F fibroblasts, Alexa488-fibronectin deposition fluorescence, overnight | AID 743247;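 active = mean inhibition across replicates of 30% or more, regardless of how many single replicates reach that level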;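 also: positive control wells lacked labelled fibronectin entirely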
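Material: AH1F fibroblast monolayer depositing Alexa488-labelled fibronectin into matrix | Input: 10000 AH1F cells/well | Medium: DMEM plus 2% serum, read in PBS | Reagent: Alexa488-fibronectin, 24 nM final in well | Compound dosing: One dose per compound, pinned | Schedule: 1 h adhesion, overnight exposure | Measured by: Fluorescence at 485 nm excitation, 525 nm emission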
Env fusion inh: inhibitors of HIV Env-mediated cell fusion; 1.1% of 360,000 active; inhibition, % at 12.3 µM; AID 651610; HeLa-JRFL Env/CEM21 cell fusion, luciferase;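 active = mean replicate inhibition score of at least 50 and every replicate individually at or above 50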;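 also: 0% = plate neutral controls and 100% = maraviroc near 300 nM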
GSIS activator: GLuc luminescence reporter in INS-1E cells, primary screen for activators of glucose-dependent secretion of insulin | INS-1E GLuc reporter insulin secretion, 2-3 h | activation, % at 16.6 µM | 0.61% of 370,000 active | AID 743287;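 active = lowest replicate activation of at least 40%, so every replicate reaches that level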;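 also: 0% = median of neutral control wells and 100% = median of IBMX positive control wells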
ERp5 inh: blocks human ERp5 reductase activity on insulin | Q15084 | ERp5 insulin aggregation, absorbance 650 nm, 90 min | inhibition, % at 9.99 µM | 0.05% of 350,000 active | AID 651711;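 active = mean replicate inhibition above about 25%, with every replicate also reaching it, limit read from the data, passing the limit was not always enough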
Target sequence (Q15084 whole entry, looked up): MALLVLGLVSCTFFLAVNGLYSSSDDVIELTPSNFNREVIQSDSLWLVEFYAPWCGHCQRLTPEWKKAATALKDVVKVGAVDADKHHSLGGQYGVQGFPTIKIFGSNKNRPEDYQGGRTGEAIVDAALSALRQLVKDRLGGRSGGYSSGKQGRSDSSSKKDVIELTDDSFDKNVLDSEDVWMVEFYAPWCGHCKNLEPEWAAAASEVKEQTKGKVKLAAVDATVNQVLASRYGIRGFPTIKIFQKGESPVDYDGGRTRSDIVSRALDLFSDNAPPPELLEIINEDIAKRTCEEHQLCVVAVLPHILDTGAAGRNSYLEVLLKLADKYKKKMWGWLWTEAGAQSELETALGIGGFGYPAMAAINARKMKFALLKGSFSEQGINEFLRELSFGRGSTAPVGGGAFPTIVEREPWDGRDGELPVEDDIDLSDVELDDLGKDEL
PDI turbidity: inhibitors of human protein disulfide isomerase; P07237; PDI insulin aggregation turbidity, A650, 90 min; inhibition, % at 10 µM; 0.052% of 350,000 active;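 active = mean inhibition across replicates of 30% or more, whatever share of single replicates reach that level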
Active calls of the source: *; ? = inconclusive; . = not tested or not shown; ! = not active in a repeat; [ ] = dose if it differs, or a comment.

SMILES	FN deposition inh	Env fusion inh	GSIS activator	ERp5 inh	PDI turbidity
O=C1NC(c2ccccc2)c2c(-c3ccccc3)n[nH]c21 (stereo not given)	-5	-13	54*	-2	.
O=C1[C@H]2[C@@H](C3CC3)N3C(=O)CN(CC4CC4)C(=O)[C@@]3(Cc3ccccc3)[C@H]2C(=O)N1c1ccccc1	4	70*	.	6	-6
C[C@@H]1CN([C@@H](C)CO)C(=O)c2cc(NS(C)(=O)=O)ccc2O[C@@H](C)CCCCO[C@@H]1CN(C)C(=O)C1CCCCC1	.	-9[16.7 µM]	13	-2	.
CC(OC(=O)c1ccc(NC(=O)CC#N)cc1)C(=O)NCCC1=CCCCC1 (stereo not given)	1	76*	2	2	1
C[C@@H]1CCCCO[C@@H](CN(C)C(=O)CCC(F)(F)F)[C@@H](C)CN([C@H](C)CO)C(=O)c2cc(NS(=O)(=O)c3ccc(Cl)cc3)ccc2O1	-2	3[16.7 µM]	-11	3	.
CCCC(=O)Nc1ccc2c(c1)C(=O)N(C)C[C@@H](OC)[C@@H](C)CN(Cc1nccs1)[C@@H](C)CO2	14	58*[16.7 µM]	-3	-1	.
CC(=O)N(Cc1cc2cc(C)c(C)cc2n2nnnc12)CC1COCCO1 (stereo not given)	.	.	63*	.	0
Fc1cc2[nH]c(=S)[nH]c2cc1Cl	-5	57*	16	7	10
CN1CCN(C(=O)C[C@@H]2CC[C@@H]3[C@H](COC[C@H](O)CN3C(=O)C3CCOCC3)O2)CC1	-2	-7[16.7 µM]	0	1	.
CC1(C)OC(=O)C2=C(C[C@@H](C3CCCCC3)O[C@@H]2c2ccc(F)cc2)O1	-8	-2	-26	2	.
C[C@@H]1CN([C@H](C)CO)C(=O)c2cc(NC(=O)Cc3ccccc3)ccc2O[C@@H](C)CCCCO[C@H]1CN(C)Cc1ccc(C(F)(F)F)cc1	.	73*[16.7 µM]	-12	.	.
Oc1ccc(Cl)cc1-c1cc(C(F)(F)C(F)F)nc(-c2ccccc2)n1	.	67*	.	.	-6
CC1(C)CC(=O)C=C(NCc2ccc(Cl)c(Cl)c2)C1	-7	60*	15	.	0
CCC(=O)N1[C@H](CNC(=O)CN2CCOCC2)[C@H](c2ccccc2)[C@@H]1CO	6	.	5	.	.
C[C@@H]1CN([C@@H](C)CO)C(=O)Cc2cc(NC(=O)Cc3cn(C)c4ccccc34)ccc2O[C@H]1CN(C)C(=O)Nc1ccc(F)cc1	.	28[16.7 µM]	3	-2	.
C[C@H]1CN([C@@H](C)CO)C(=O)c2cc(-c3cccc(C#N)c3)cnc2O[C@H]1CN(C)Cc1cncnc1	-2	-6[16.7 µM]	20	-4	.
C[C@H](CO)N1C[C@H](C)[C@H](CN(C)C(=O)c2ccccn2)Oc2ncc(C3=CCCCC3)cc2C1=O	-4	1[16.7 µM]	6	2	.
CC(C)C#Cc1cnc2c(c1)C(=O)N([C@H](C)CO)C[C@@H](C)[C@H](CN(C)Cc1cccc(F)c1)O2	-19	2[16.7 µM]	-9	0	.
O=P(OC1CCCCC1)(OC1CCCCC1)C(O)c1ccc(Cl)cc1Cl (stereo not given)	-5	61*	.	.	-8
CCOc1ncccc1C(=O)OCC(=O)NCCCc1ccccc1	-3	?	54*	15	-8
O=C(C[C@H]1C[C@@H]2c3cc(NC(=O)Nc4ccccc4F)ccc3O[C@@H]2[C@@H](CO)O1)NCc1ccc(Oc2ccccc2)cc1	-21	5[16.7 µM]	-29	1	.
C[C@@H]1CN([C@@H](C)CO)C(=O)c2cc(NC(=O)NC3CCCCC3)ccc2O[C@@H](C)CCCCO[C@@H]1CN(C)C(=O)Cc1ccccc1	.	62*[16.7 µM]	-9	.	.
COc1ccc(-c2cnc3c(c2)C(=O)N([C@@H](C)CO)C[C@@H](C)[C@H](CN(C)C(=O)Cc2ccccc2)O3)cc1	.	-12[16.7 µM]	-22	3	.
O=C(Nc1ccc(-c2nc3ccccc3o2)cc1)c1ccc(N2CCOCC2)c([N+](=O)[O-])c1	.	.	2	-5	-3
COCC(=O)N1C[C@H]2[C@@H](c3ccccc31)[C@@H](CO)N2C(=O)Nc1ccccc1F	.	.	2	0	.
SMILES	FN deposition inh	Env fusion inh	GSIS activator	ERp5 inh	PDI turbidity
CCOc1ccc(C(O)(CCC(C)C)C(CN2CCOCC2)c2ccccc2)cc1 (stereo not given)	-7	72*	-36	-1	2
COc1ccc(CNC(=O)C2Cc3c(-c4cccc(F)c4)ccnc3O2)cc1OC (stereo not given)	2	13	57*	3	3
COc1cc(/C=C/C(=O)/C=C(O)/C=C/c2ccc(O)c(OC)c2)ccc1O	0	.	.	10	46*
COc1cc(OC)c2ccc(=O)oc2c1C(CC(=O)N1CCOCC1)c1ccc(N(C)C)cc1 (stereo not given)	31*	15	17	.	2
Cc1oc(-c2ccc(Cl)cc2)nc1CN1CCCC(C(=O)NCc2ccccn2)C1 (stereo not given)	-4	25	.	.	-3
COc1ccc(NC(=O)CNCCC2=CCCCC2)cc1	3	60*	-22	3	11
CCNc1nc(CC)nc2c1oc1ccccc12	8	-26	81*	.	1
C[C@@H]1CN([C@H](C)CO)C(=O)c2cc(NC(=O)Nc3ccc4c(c3)OCO4)ccc2O[C@@H](C)CCCCO[C@H]1CN(C)Cc1ccc2c(c1)OCO2	2	1[16.7 µM]	-33	0	.
CCOC(=O)[C@]12CCCC=C1N(CCC1=CCCCC1)C(=O)[C@H](CC(=O)NCc1ccc(OC)c(OC)c1)C2	6	71*	-33	5	.
c1ccc(CNc2ncnc3ccccc23)cc1	4	106*!	.	-1	8
Cc1ccc(S(=O)(=O)Nc2ccc3c(c2)C(=O)N([C@H](C)CO)C[C@@H](C)[C@H](CN(C)S(=O)(=O)c2ccc(F)cc2)O3)cc1	.	60*[16.7 µM]	-12	-1	.
COCC(=O)Nc1ncc(S(=O)(=O)c2ccc([N+](=O)[O-])cc2)s1	6	4	11	4	-2
O=C(O)c1ccc(S(=O)(=O)NN=Cc2c[nH]c3ccccc23)cc1	.	-1	16	7	11
COc1ccc(S(=O)(=O)Nc2ccc3c(c2)C(=O)N([C@@H](C)CO)C[C@@H](C)[C@@H](CN(C)C(=O)NC2CCCCC2)O3)cc1	4	.	-14	-8	.
Cc1ccc(-n2c(C)c([N+](=O)[O-])c3ccc(O)c(CN(C)C)c32)cc1	5	62*	.	.	0
COc1ccc(S(=O)(=O)N(C)C[C@@H]2Oc3ccc(NC(=O)Nc4ccc5c(c4)OCO5)cc3CC(=O)N([C@@H](C)CO)C[C@H]2C)cc1	.	33[16.7 µM]	9	12	.
O=C(C[C@H]1C[C@H]2c3cc(NS(=O)(=O)c4ccc(F)cc4)ccc3O[C@H]2[C@H](CO)O1)N1CCc2ccccc2C1	-1	6[16.7 µM]	-8	-5	.
CCCC(=O)N1CCC2(CC1)CN(C(=O)COC)[C@H](CO)c1c2c2ccc(OC)cc2n1C	.	9[16.7 µM]	-4	0	.
O=C(C[C@H]1CC[C@H](NS(=O)(=O)c2ccc(F)cc2)[C@H](CO)O1)NCc1ccncn1	.	-29[16.7 µM]	7	-3	.
CCCCCCc1cc2cc(C(=O)Nc3cccc(OC)c3)c(=O)oc2cc1O	1	-4	68*	.	-9
COc1ccc(C(=O)C(C)N(C(=O)c2ccc(Cl)cc2Cl)N2C(=O)C3C4C=CC(C4)C3C2=O)cc1 (stereo not given)	.	123*	.	.	8
C/C=C/c1ccc2c(c1)[C@H]1[C@H](CCN1C(=O)COC)[C@@H](CO)N2	-20	.	20	.	.

Assay outcomes: PubChem BioAssay, Broad Institute
